Test results published in ChEMBL document CHEMBL1155267, “Synthesis of novel bioactive derivatives of 3-(4-chlorophenyl)-2-hydrazino-5,6,7,8-tetrahydrobenzo(b)thieno[2,3-d]pyrimidine-4(3H)-ones” (2009).

Columns and labels:
Type in all cases: functional
[1] = tested on: Mus musculus; assay: Anticonvulsant activity in Swiss albino mouse assessed as protection against PTZ-induced clonic convulsions at 10 mg/kg, ip administered after 30 mins PTZ challenge measured for 20 mins; conditions: route intraperitoneal
Method in brief: (§1)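 Groups of six mice got the test suspension in 1% CMC i.p. at the stated dose. After 30 min they received aqueous PTZ 85 mg/kg s.c. and were watched for 20 min for clonic convulsions. The result is the percentage of animals protected.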

[2] = tested on: Mus musculus; assay: Antidepressant activity in Swiss albino mouse at 5 mg/kg, ip after 60 mins by photoactometer method; conditions: route intraperitoneal
Method in brief: (§2)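 Swiss albino mice of either sex, 25–40 g, six per group, acclimatised 10 min. Baseline photoactometer counts were taken over 10 min. Dosing was 5 mg/kg i.p. in 1% CMC, with each group serving as its own control. At 20 and 50 min animals entered the chamber, rested 10 min, then counts were taken for 10 min. % depression = (control − decrease in count)/control ×100. Mean ± SEM, n=6.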

[3] = tested on: Mus musculus; assay: Anticonvulsant activity in Swiss albino mouse assessed as protection against PTZ-induced clonic convulsions at 8 mg/kg, ip administered after 30 mins PTZ challenge measured for 20 mins; conditions: route intraperitoneal; method in brief: as §1
[4] = tested on: Mus musculus; assay: Anticonvulsant activity in Swiss albino mouse assessed as protection against PTZ-induced clonic convulsions at 9 mg/kg, ip administered after 30 mins PTZ challenge measured for 20 mins; conditions: route intraperitoneal; method in brief: as §1
[5] = tested on: Mus musculus; assay: Skeletal muscle relaxant activity in Swiss albino mouse assessed as number of falls form rotarod at 5 mg/kg, ip after 30 mins by rotarod method relative to Diazepam; parameters: scale not given: the % may be the effect or the level left; conditions: route intraperitoneal
Method in brief: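 Mice 25–40 g, six per group, were dosed at 5 mg/kg in 1% CMC, with each group serving as its own control. Falls per min on the Rotarod were recorded before dosing and 30 min after. % relaxation = (mean increase in falls − mean control)/mean control ×100. Mean ± SEM, n=6.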

[6] = tested on: Mus musculus; assay: Antidepressant activity in Swiss albino mouse at 5 mg/kg, ip after 30 mins by photoactometer method; conditions: route intraperitoneal; method in brief: as §2
[7] = tested on: Mus musculus; assay: Anticonvulsant activity in Swiss albino mouse assessed as protection against PTZ-induced clonic convulsions administered after 30 mins PTZ challenge measured for 20 mins
Method in brief: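 Mice (groups of six) got the test suspension in 1% CMC i.p., then 30 min later aqueous PTZ 85 mg/kg s.c. Clonic convulsions were watched for 20 min. The number of animals protected per group served as the percentage response for calculating ED50.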

[8] = tested on: Mus musculus; assay: Anticonvulsant activity in Swiss albino mouse assessed as protection against PTZ-induced clonic convulsions at 7 mg/kg, ip administered after 30 mins PTZ challenge measured for 20 mins; conditions: route intraperitoneal; method in brief: as §1
[9] = tested on: Mus musculus; assay: Anticonvulsant activity in Swiss albino mouse assessed as protection against PTZ-induced clonic convulsions at 5 mg/kg, ip administered after 30 mins PTZ challenge measured for 20 mins; conditions: route intraperitoneal; method in brief: as §1
[10] = tested on: Mus musculus; assay: Anticonvulsant activity in Swiss albino mouse assessed as protection against PTZ-induced clonic convulsions at 6 mg/kg, ip administered after 30 mins PTZ challenge measured for 20 mins; conditions: route intraperitoneal; method in brief: as §1
[11] = tested on: Mus musculus; assay: Anticonvulsant activity in Swiss albino mouse assessed as protection against PTZ-induced clonic convulsions at 4 mg/kg, ip administered after 30 mins PTZ challenge measured for 20 mins; conditions: route intraperitoneal; method in brief: as §1
[12] = tested on: Mus musculus; assay: Anticonvulsant activity in Swiss albino mouse assessed as protection against PTZ-induced clonic convulsions at 11 mg/kg, ip administered after 30 mins PTZ challenge measured for 20 mins; conditions: route intraperitoneal; method in brief: as §1

Structure (SMILES)	Activity [1]	Activity [2]	Activity [3]	Activity [4]	Activity [5]	Activity [6]	ED50 [7]	Activity [8]	Activity [9]	Activity [10]	Activity [11]	Activity [12]
CCc1nnc2n(-c3ccc(Cl)cc3)c(=O)c3c4c(sc3n12)CCCC4	100%	83.92%	33.33%	66.66%	105.49%	71.42%	8.5 mg/kg	–	–	–	–	–
O=c1c2c3c(sc2n2c(S)nnc2n1-c1ccc(Cl)cc1)CCCC3	–	90%	–	–	109.62%	81.71%	5.5 mg/kg	100%	33.33%	66.66%	–	–
Nc1nnc2n(-c3ccc(Cl)cc3)c(=O)c3c4c(sc3n12)CCCC4	–	88.78%	100%	–	107.52%	82.24%	6.73 mg/kg	66.66%	–	16.66%	–	–
CCCc1nnc2n(-c3ccc(Cl)cc3)c(=O)c3c4c(sc3n12)CCCC4	–	90.4%	–	–	116.62%	78.78%	4.4 mg/kg	–	83.33%	100%	16.66%	–
Cc1nnc2n(-c3ccc(Cl)cc3)c(=O)c3c4c(sc3n12)CCCC4	83.33%	82.65%	–	33.33%	102.75%	75.51%	9.33 mg/kg	–	–	–	–	100%
CN1C(=O)CN=C(c2ccccc2)c2cc(Cl)ccc21 [DIAZEPAM]	–	89.32%	–	–	–	85.43%	1.18 mg/kg	–	–	–	–	–
